Laboratory results published in ChEMBL document CHEMBL1135704, “Design, synthesis, and evaluation of novel 2-substituted 3-hydroxypyridin-4-ones: structure-activity investigation of metalloenzyme inhibition by iron chelators” (J Med Chem, 2002).

Tested on: Rattus norvegicus
Test: The compound was tested in vivo for Iron Mobilization efficacy in Fe-Ferritin Loaded Rat model
Assay type: functional
Settings: not given
How it was run: (§1)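 One hour later chelator given orally at 450 µmol/kg (controls: equal volume water); individual metabolic cages, food returned 1 h post-dose. Killed 24 h after labelling; liver and GI tract with contents and feces gamma-counted. Mean ± SD, n = 5.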

| Compound | Efficacy |
| --- | --- |
| CC(=O)NCCC(=O)NCc1c(O)c(=O)cc(C)n1C | 5.9% |
| Cc1c(O)c(=O)ccn1C [DEFERIPRONE] | 9.5% |
| CCCNC(=O)CCC(=O)NCc1c(O)c(=O)cc(C)n1C | 19.4% |

Tested on: not listed separately
Test: Partition coefficient (logP)
Assay type: physicochemical
Settings: octanol/water
How it was run: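 Distribution coefficient D7.4 between 1-octanol and 50 mM MOPS pH 7.4 (mutually saturated). Ligand in aqueous phase at 0.5–1.5 absorbance near 280 nm; octanol added in aliquots, aqueous UV absorbance monitored continuously to equilibrium after each. D = [(A0−A1)/A1]·(Vw/Vo) per addition.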

| Compound | logP |
| --- | --- |
| CCCc1c(O)c(=O)cc(C)n1C | 0.4 |
| Cc1cc(=O)c(O)c(CNC(=O)C(C)C)n1C | -0.35 |
| CC(=O)NCCC(=O)NCc1c(O)c(=O)cc(C)n1C | -1.7 |
| CCCCc1c(O)c(=O)cc(C)n1C | 0.9 |
| CCc1c(O)c(=O)ccn1C | -0.21 |
| Cn1ccc(=O)c(O)c1 | -0.6 |
| COCc1c(O)c(=O)cc(C)n1C | -0.41 |
| CCC(=O)NCc1c(O)c(=O)cc(C)n1C | -0.72 |
| CCCNC(=O)CCC(=O)NCc1c(O)c(=O)cc(C)n1C | -0.701 |

Species: Rattus norvegicus
Test: The compound was tested for % iron mobilization in Fe-Ferritin Loaded Rat model
Assay type: functional
Settings: not given
How it was run: as §1

| Compound | Mobilization |
| --- | --- |
| CC(=O)NCCC(=O)NCc1c(O)c(=O)cc(C)n1C | 9.7% |
| Cc1c(O)c(=O)ccn1C [DEFERIPRONE] | 13.4% |
| CCCNC(=O)CCC(=O)NCc1c(O)c(=O)cc(C)n1C | 23.3% |

Tested on: not listed separately
Test: Inhibitory activity against 5-lipoxygenase, by using soybean lipoxygenase spectrophotometric assay
Design: concentration or dose not given beside the values
Settings: concentration not given here
How it was run: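 Soybean lipoxygenase (10 000 units/mL stock in 0.2 M borate pH 9.0; final 500 units per 3.0 mL) preincubated 30 min at room temperature with chelator at 110 µM iron-binding equivalents or diluent; reaction started with linoleic acid in borate buffer. Linoleic hydroperoxide formation followed at 234 nm (ε 23600 M-1 cm-1); rate versus control gives % inhibition.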

| Compound | inhibition |
| --- | --- |
| CCCc1c(O)c(=O)cc(C)n1C | 30% |
| Cc1cc(=O)c(O)c(CNC(=O)C(C)C)n1C | 21% |
| CC(=O)NCCC(=O)NCc1c(O)c(=O)cc(C)n1C | 3.8% |
| Cc1c(O)c(=O)ccn1C [DEFERIPRONE] | 39.4% |
| CCCCc1c(O)c(=O)cc(C)n1C | 29.6% |
| CCCCCCCCn1ccc(=O)c(O)c1C | 98.7% |
| CCc1c(O)c(=O)ccn1C | 48.5% |
| CCCCn1ccc(=O)c(O)c1C | 80% |
| CCn1ccc(=O)c(O)c1C | 58.4% |
| Cn1ccc(=O)c(O)c1 | 59.4% |
| CCCCCCn1ccc(=O)c(O)c1C | 93.2% |
| COCc1c(O)c(=O)cc(C)n1C | 14.8% |
| CCC(=O)NCc1c(O)c(=O)cc(C)n1C | 13.5% |
| CCCCCn1ccc(=O)c(O)c1C | 90% |
| CCCNC(=O)CCC(=O)NCc1c(O)c(=O)cc(C)n1C | 2.1% |
| CC(=O)NCc1c(O)c(=O)cc(C)n1C | 18.5% |
